Results: PMC7111275 (European Journal of Medicinal Chemistry, 2013)
Each block holds one compound with its values, some of them ahead of it.

Tests used:
[1] = test system: hepatitis C virus (HCV) replicon in Huh 7 cells; assay: Subgenomic HCV replicon system in Huh 7 cells; format: cell-based; conditions: 10 μM
Procedure, shortened: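 Huh 7 Clone B cells carrying subgenomic HCV replicon RNA were seeded at 3000 cells/well and given test compound at 10 μM in triplicate immediately after seeding. After 5 days at 37 °C in 5% CO2, total RNA was extracted. Replicon RNA was measured against an rRNA internal control by one-step multiplex real-time RT-PCR. ΔCt was taken versus the no-drug control, where ΔCt 3.3 = 1-log reduction; rRNA ΔCt gave cytotoxicity. 2′-C-Me-C at 10 μM served as the control.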

[2] = test system: PBMC, human lymphoblastoid CEM and Vero cells; assay: Cytotoxicity testing in PBMC, CEM and Vero cells; format: cell-based; conditions: at 100 μM
[3] = test system: Hel cells; conditions: at 100 μM, Hel cell cultures
[4] = test system: HIV; assay: Anti-HIV activity in cellular assay; format: cell-based; conditions: Human immunodeficiency virus 1, read-out: Anti-HIV activity EC90

Compound: COC(=O)c1nccn(C/C=C/CP(=O)(OCOC(=O)C(C)(C)C)OCOC(=O)C(C)(C)C)c1=O [Compound 13, (E)-N^1-(4′-Bis(POM)-phosphinylbut-2′-enyl)-3-oxo-pyrazine-2-methylester]
- Anti-HCV activity (in words) [1]: pronounced anti-HCV activity
- Cytotoxicity (in words) [2]: without significant cytotoxicity

Compound: CC(C)(C)C(=O)OCOP(=O)(C/C=C/Cn1cc(C(=O)O)nn1)OCOC(=O)C(C)(C)C [Compound 24, (E)-1-(4′-Bis(POM)-phosphinylbut-2′-enyl)-4-(carboxylic acid)-1,2,3-triazole]
- Anti-HCV activity (in words) [1]: pronounced anti-HCV activity
- Cytotoxicity (in words) [2]: without significant cytotoxicity

Compound: CC(C)(C)C(=O)OCOP(=O)(C/C=C/Cn1cc(CO)nn1)OCOC(=O)C(C)(C)C [Compound 31, (E)-1-(4′-Bis(POM)-phosphinylbut-2′-enyl)-4-(hydroxymethyl)-1,2,3-triazole]
- Cytotoxicity (in words) [3]: no observed cytotoxicity

- EC90 [4]: > 100 µM
Compound: CC(C)(C)C(=O)OCOP(=O)(C/C=C/Cn1ccc(N)nc1=O)OCOC(=O)C(C)(C)C [Compound 8a, (E)-N^1-(4′-Bis(POM)phosphinyl-2′-butenyl)-cytosine]
- Anti-HCV activity (in words) [1]: pronounced anti-HCV activity
- Cytotoxicity (in words) [2]: without significant cytotoxicity

Compound: CC(C)(C)C(=O)OCOP(=O)(C/C=C/Cn1ccnc(C(N)=O)c1=O)OCOC(=O)C(C)(C)C [Compound 14, (E)-N^1-(4′-Bis(POM)-phosphinylbut-2′-enyl)-3-oxo-pyrazine-2-carboxamide]
- Anti-HCV activity (in words) [1]: pronounced anti-HCV activity
- Cytotoxicity (in words) [2]: without significant cytotoxicity
